The M2OR odorant receptor database
Residue numbers refer to the chain shown, from its start.

Experiments:
Settings in all cases: stereoisomer not certain
[1] = biological target: T1, OR9A4 (Homo sapiens) (UniProt Q8NGU2)
T1 sequence (whole entry): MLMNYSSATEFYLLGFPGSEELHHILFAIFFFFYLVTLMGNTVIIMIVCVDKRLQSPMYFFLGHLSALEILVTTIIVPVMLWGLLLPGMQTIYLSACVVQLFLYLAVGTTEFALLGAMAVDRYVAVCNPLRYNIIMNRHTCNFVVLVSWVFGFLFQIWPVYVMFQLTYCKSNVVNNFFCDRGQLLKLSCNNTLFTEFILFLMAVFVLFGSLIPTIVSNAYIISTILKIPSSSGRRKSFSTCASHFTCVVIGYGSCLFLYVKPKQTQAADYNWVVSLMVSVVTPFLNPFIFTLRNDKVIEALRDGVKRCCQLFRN
How it was run: (§1)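 Each entry records the cell line, G-protein, co-transfected protein and tags used. Methods varied with the source, often transient luciferase assays in mammalian cell lines. A receptor–molecule pair is called responsive (active) if the original authors judged its signal statistically different from baseline and non-responsive (inactive) otherwise.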

[2] = biological target: T2, OR9G1 (Homo sapiens) (UniProt Q8NH87)
T2 sequence (whole entry): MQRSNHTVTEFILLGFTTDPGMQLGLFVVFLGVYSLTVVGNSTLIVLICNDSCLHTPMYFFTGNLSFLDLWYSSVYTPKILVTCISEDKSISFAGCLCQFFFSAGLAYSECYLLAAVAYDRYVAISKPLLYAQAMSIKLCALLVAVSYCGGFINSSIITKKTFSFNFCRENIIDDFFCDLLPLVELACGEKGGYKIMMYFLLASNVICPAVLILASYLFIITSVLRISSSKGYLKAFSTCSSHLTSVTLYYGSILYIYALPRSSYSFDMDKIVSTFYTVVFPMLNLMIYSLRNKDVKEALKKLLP
How it was run: as §1

[3] = biological target: T3, OR9G4 (Homo sapiens) (UniProt Q8NGQ1)
T3 sequence (whole entry): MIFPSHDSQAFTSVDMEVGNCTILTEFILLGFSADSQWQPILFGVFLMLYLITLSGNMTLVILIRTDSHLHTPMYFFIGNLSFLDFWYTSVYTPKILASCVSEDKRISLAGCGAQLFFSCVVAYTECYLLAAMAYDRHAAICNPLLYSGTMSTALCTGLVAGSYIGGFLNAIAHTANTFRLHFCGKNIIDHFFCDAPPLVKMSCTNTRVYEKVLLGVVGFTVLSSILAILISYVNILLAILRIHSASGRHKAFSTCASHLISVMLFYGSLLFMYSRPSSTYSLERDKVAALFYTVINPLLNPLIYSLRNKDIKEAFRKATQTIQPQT
How it was run: as §1

[4] = tested on: T4, OR9G4 H6Y N206D V222A
T4 sequence (whole entry): T3 sequence (whole entry) with H6Y, N206D, V222A
How it was run: as §1

[5] = tested on: T5, OR9G4 N206D V222A
T5 sequence (whole entry): T3 sequence (whole entry) with N206D, V222A
How it was run: as §1

[6] = tested on: T6, OR9G9
T6 sequence (whole entry): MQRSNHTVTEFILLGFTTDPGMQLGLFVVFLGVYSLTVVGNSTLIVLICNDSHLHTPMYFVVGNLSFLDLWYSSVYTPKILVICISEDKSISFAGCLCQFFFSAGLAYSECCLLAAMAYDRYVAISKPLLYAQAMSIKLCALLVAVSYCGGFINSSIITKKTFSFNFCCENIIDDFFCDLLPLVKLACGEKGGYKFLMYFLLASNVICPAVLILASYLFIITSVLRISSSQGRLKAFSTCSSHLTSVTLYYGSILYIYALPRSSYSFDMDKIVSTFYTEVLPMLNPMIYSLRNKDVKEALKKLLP
How it was run: as §1

[7] = biological target: T7, OR9I1 (Homo sapiens) (UniProt Q8NGQ6)
T7 sequence (whole entry): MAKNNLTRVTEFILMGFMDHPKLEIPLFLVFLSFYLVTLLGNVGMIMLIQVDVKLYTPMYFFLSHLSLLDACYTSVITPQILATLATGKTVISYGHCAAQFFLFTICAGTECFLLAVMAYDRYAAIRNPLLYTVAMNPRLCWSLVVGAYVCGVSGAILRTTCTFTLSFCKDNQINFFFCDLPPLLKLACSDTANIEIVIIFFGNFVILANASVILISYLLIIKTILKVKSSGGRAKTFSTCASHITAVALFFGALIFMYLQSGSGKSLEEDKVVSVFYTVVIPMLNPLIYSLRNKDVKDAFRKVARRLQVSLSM
How it was run: as §1

[8] = biological target: T8, OR9K2 (Homo sapiens) (UniProt Q8NGE7)
T8 sequence (whole entry): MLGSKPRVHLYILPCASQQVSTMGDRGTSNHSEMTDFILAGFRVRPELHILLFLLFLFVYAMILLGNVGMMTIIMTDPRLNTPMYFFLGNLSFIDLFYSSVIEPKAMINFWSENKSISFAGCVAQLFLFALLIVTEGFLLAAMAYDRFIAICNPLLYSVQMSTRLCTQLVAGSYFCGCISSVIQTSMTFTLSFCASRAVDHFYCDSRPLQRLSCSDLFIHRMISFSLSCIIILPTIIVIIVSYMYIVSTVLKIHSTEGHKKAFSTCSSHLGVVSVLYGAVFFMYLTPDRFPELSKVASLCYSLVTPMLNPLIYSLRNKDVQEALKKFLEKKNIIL
How it was run: as §1

[9] = tested on: T9, OR9K2 R207H
T9 sequence (whole entry): T8 sequence (whole entry) with R207H
How it was run: as §1

[10] = biological target: T10, OR9Q1 (Homo sapiens) (UniProt Q8NGQ5)
T10 sequence (whole entry): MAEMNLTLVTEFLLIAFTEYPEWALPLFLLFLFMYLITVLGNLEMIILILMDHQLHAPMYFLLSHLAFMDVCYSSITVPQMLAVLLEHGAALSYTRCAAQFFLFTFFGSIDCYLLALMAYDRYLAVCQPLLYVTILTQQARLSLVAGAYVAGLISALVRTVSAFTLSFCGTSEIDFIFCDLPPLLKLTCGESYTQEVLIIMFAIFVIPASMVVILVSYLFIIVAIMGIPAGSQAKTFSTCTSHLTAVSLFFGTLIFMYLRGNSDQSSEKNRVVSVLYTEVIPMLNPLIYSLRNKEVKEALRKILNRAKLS
How it was run: as §1

[11] = tested on: T11, OR9Q1 A83T
T11 sequence (whole entry): T10 sequence (whole entry) with A83T
How it was run: as §1

[12] = biological target: T12, OR9Q2 (Homo sapiens) (UniProt Q8NGE9)
T12 sequence (whole entry): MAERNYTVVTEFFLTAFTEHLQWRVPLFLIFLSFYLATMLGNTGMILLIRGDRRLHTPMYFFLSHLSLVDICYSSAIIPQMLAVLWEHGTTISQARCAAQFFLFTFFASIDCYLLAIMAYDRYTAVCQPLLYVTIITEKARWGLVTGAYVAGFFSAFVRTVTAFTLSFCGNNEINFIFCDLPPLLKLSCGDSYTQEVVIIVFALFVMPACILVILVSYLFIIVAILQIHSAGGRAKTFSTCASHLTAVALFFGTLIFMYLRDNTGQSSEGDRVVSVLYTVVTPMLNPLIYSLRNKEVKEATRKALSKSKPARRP
How it was run: as §1

[13] = tested on: T13, OR9Q2 C179R
T13 sequence (whole entry): T12 sequence (whole entry) with C179R
How it was run: as §1

[14] = biological target: T14, Or5k16 (Mus musculus) (UniProt Q7TS48)
T14 sequence (whole entry): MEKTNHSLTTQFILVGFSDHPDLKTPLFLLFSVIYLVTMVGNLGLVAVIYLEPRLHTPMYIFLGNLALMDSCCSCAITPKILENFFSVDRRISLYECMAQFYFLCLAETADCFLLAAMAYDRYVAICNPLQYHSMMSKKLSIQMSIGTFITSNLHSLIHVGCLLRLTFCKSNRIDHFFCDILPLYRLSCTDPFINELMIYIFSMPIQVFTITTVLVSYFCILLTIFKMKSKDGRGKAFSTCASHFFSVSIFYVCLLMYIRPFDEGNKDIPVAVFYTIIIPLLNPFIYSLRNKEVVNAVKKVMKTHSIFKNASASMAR
How it was run: as §1

[15] = biological target: T15, Or10j5 (Mus musculus) (UniProt Q62007)
T15 sequence (whole entry): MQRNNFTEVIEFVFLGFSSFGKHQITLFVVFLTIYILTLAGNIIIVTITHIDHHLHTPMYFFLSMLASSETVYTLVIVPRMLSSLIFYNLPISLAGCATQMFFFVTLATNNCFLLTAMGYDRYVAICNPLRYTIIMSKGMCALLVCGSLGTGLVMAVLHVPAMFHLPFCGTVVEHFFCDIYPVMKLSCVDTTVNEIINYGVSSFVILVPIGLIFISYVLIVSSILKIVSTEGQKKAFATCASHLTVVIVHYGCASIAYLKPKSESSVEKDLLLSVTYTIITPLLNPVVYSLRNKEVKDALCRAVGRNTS
How it was run: as §1

[16] = biological target: T16, Or1m1 (Mus musculus) (UniProt Q8VFM9)
T16 sequence (whole entry): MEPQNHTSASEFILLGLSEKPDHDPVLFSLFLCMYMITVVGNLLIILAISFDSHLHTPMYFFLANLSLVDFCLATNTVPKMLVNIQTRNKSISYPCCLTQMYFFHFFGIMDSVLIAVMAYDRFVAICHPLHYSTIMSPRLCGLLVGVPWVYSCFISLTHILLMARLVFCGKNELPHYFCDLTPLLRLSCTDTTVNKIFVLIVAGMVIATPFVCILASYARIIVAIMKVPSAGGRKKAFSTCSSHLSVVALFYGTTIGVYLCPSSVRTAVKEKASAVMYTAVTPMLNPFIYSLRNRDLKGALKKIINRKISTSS
How it was run: as §1

[17] = biological target: T17, Or5ar1 (Mus musculus) (UniProt Q8VGS3)
T17 sequence (whole entry): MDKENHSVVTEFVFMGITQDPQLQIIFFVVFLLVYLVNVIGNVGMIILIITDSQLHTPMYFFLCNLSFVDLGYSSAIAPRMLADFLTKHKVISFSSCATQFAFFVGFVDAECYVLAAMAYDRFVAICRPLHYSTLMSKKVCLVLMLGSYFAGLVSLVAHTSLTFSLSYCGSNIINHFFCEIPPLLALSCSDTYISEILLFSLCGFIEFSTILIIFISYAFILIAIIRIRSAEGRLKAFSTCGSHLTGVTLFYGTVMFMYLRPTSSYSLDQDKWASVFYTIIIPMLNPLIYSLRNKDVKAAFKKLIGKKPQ
How it was run: as §1

[18] = biological target: T18, Or2c1 (Mus musculus) (UniProt P23275)
T18 sequence (whole entry): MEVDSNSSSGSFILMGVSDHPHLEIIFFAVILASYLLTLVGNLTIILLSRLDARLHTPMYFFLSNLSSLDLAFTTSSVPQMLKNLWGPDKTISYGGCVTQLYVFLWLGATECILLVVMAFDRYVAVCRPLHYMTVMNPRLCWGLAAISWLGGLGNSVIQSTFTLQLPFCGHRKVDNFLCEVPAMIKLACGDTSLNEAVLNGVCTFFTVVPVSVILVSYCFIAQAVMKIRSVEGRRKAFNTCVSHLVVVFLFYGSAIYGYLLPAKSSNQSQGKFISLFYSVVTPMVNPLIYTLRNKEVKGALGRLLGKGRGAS
How it was run: as §1

[19] = biological target: T19, OR9G9 (Homo sapiens) (UniProt P0C7N8)
T19 sequence (whole entry): T6 sequence (whole entry) with G193C
How it was run: as §1

[20] = biological target: T20, Or5an6 (Mus musculus) (UniProt Q8VFV4)
T20 sequence (whole entry): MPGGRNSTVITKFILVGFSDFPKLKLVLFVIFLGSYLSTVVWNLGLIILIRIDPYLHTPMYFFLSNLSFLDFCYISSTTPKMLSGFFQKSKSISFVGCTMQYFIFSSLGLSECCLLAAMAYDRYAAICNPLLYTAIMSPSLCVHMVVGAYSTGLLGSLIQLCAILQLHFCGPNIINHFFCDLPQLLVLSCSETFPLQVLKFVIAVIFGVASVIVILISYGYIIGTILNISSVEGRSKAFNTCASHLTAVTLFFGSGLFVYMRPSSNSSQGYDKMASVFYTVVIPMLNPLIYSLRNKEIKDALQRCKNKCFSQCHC
How it was run: as §1

Measured: odorant receptor agonist call

Cc1cnc(C)c(C)n1
not listed: [15] | [16] | [17] | [18] | [19] | [20]
inactive: all other assays above

CCCCCCCCCCCO
inactive: [15] | [16] | [17]

CCCCCCCO
inactive: [15] | [16] | [18] | [17]

O=C(O)CCCCCCCCCBr
inactive: [15]

CCCCOC(=O)CCC
inactive: [15]

CCCCCC(S)C(C)CO (configuration not stated)
inactive: [1] | [2] | [3] | [19] | [7] | [8] | [10] | [12]

CCCCCCO
inactive: [15] | [16] | [18] | [17]

CCC1OC(C)=C(O)C1=O (configuration not stated)
not listed: [14] | [15] | [16] | [17] | [18] | [19] | [20]
inactive: all other assays above

CC(=O)c1c(C)c([N+](=O)[O-])c(C(C)(C)C)c([N+](=O)[O-])c1C
active: [20]
inactive: [1] | [2] | [3] | [19] | [7] | [8] | [10] | [12]

O=C(O)CCCCCCCCCCBr
inactive: [15]

CCCCCCCCCO
inactive: [15] | [16] | [18] | [17]
